Data on 2 compounds can be found in paper PMC4690987 (Journal of Medicinal Chemistry, 2015).

Data set [1] concerns LTR-IV G4. The data set can be described thus: FRET melting assay. Type of data set: binding, HIV-1. The essentials: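 Oligonucleotide labelled with FAM at the 5′ end and TAMRA at the 3′ end, 0.25 μM, folded in lithium cacodylate buffer with 100 mM potassium, plus equimolar test compound. After equilibration at 4 °C, FAM emission was followed from 30 to 95 °C at 1 °C/min. Profiles were normalized, and Tm was the temperature at 0.5 normalized fluorescence.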

In data set [2] the test system is LTR-III G4. The data set can be described thus: Circular dichroism. It counts as binding, HIV-1. Conditions: 4:1 c-exNDI:DNA ratio, label-free oligonucleotide. Put shortly: (§1)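 Unlabelled oligonucleotide, final 4 μM, in 10 mM lithium cacodylate pH 7.4 with 100 mM KCl, annealed at 95 °C for 5 min, then cooled gradually to room temperature. Test compound added to a final 16 μM. CD spectra taken at 230–320 nm (5 mm cell, average of 2 scans, buffer-corrected) while heating 20–95 °C at 5 °C/min. Tm calculated by van't Hoff two-state fit.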
(Circular dichroism is the unequal absorption of left and right circularly polarised light.)

Data set [3] relates to LTR-IV G4. The data set can be described thus: Circular dichroism. Type of data set: binding, HIV-1. The conditions noted are these: 4:1 c-exNDI:DNA ratio, label-free oligonucleotide. The essentials: as §1
The subject of data set [4] is hTel G4. The data set can be described thus: Circular dichroism. Type of data set: binding, human. Conditions: 4:1 c-exNDI:DNA ratio, label-free oligonucleotide. Put shortly:
as §1

For data set [5], the system named is LTR-III, LTR-IV, and hTel templates. Nature of the data set: Taq polymerase stop assay. Type of data set: biochemical. The conditions noted are these: 2 at 3.1–25.0 nM, K+ 100 mM. Put shortly: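 A 5′-end-labelled primer was annealed to each template in lithium cacodylate buffer, with or without 100 mM KCl, by heating to 95 °C for 5 min and cooling gradually to room temperature so the templates folded into G4. A template unable to form G4 served as a control. Taq extension was run with or without test compound, and polymerase stop regions were read from the products.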

The test system of data set [6] is LTR-III G4. Nature of the data set: ESI-MS competition assay. It counts as binding, HIV-1. Conditions: 2-fold molar excess of compound. The essentials:
(§2)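 G4 oligonucleotides heat-denatured and folded overnight at room temperature in 10 mM KCl, 150 mM trimethylammonium acetate pH 6.8. Equimolar pairs of G4s incubated overnight at 4 °C with 2-fold excess test compound, then injected via HPLC into ESI-MS. Binding affinity = bound/(free + bound) ×100, from reconstructed-ion chromatogram areas. Bound includes one or two ligands; free includes K+ adducts.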

In data set [7] the test system is LTR-IV G4. Nature of the data set: ESI-MS competition assay. It counts as binding, HIV-1. Conditions: 2-fold molar excess of compound. The essentials:
as §2

Data set [8] deals with hTel G4. The data set can be described thus: ESI-MS competition assay. It counts as binding, human. Conditions: 2-fold molar excess of compound. Put shortly: as §2
For a further data set, the system named is c-kit2 G4. Nature of the data set: ESI-MS competition assay. The conditions noted are these: 2-fold molar excess of compound. It counts as binding. Put shortly:
as §2

Another data set concerns c-myc G4. Nature of the data set: ESI-MS competition assay. Type of data set: binding. Conditions: 2-fold molar excess of compound. Put shortly:
as §2

For data set [9], the target named is LTR-III G4. Nature of the data set: SPR analysis. Also on record: species or system HIV-1. Conditions: read-out: KD LTR-III G4 (SPR); 25 °C, HEPES-KCl buffer, 1:1 binding model. The essentials:
(§3)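 5′-biotinylated oligonucleotides folded (95 °C for 5 min, cooled to room temperature), diluted to 30 nM and captured on a streptavidin chip to about 500 RU, with an empty reference cell. Running buffer was 0.01 M HEPES pH 7.4, 0.2 M KCl, 3 mM EDTA. Test compound run at 25–200 nM, 30 μL/min, with 280 s contact and 360 s dissociation. Surface regenerated with 10 mM glycine pH 2.0. Sensorgrams buffer-corrected and fitted to a 1:1 model. At least two independent runs, χ2 below 0.2.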
(In general: Surface plasmon resonance follows binding to a sensor surface in real time, without labels.)

Data set [10] addresses LTR-IV G4. Nature of the data set: SPR analysis. Also on record: species or system HIV-1. Conditions: read-out: KD LTR-IV G4 (SPR); 25 °C, HEPES-KCl buffer, 1:1 binding model. Put shortly: as §3
The target in data set [11] is hTel G4. Nature of the data set: SPR analysis. The conditions noted are these: read-out: KD hTel G4 (SPR); 25 °C, HEPES-KCl buffer, 1:1 binding model. Also noted: species or system human. Put shortly:
as §3

In data set [12] the test system is HIV-1 NL4-3 strain. Nature of the data set: Antiviral assay in HIV-1 infected TZM-bl cells. Type of data set: cell-based. Conditions: for SI HIV-1 strain NL4-3: CC50 value/IC50 value. Put shortly:
(§4)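 TZM-bl cells (HeLa expressing CD4 and CCR5, with LTR-driven luciferase and β-galactosidase) were seeded at 1 ×10^4 cells/well in DMEM/10% FBS and left to adhere overnight. Cells were infected with HIV-1 NL4-3 or BaL at MOI 0.5, treated with serial dilutions of test compound, and incubated at 37 °C for 48 h. IC50 was taken as 50% inhibition of LTR-luciferase signal. CC50 came from parallel MTT on mock-infected cells. SI = CC50/IC50.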

For another data set, the system named is HIV-1 BaL strain. Nature of the data set: Antiviral assay in HIV-1 infected TZM-bl cells. It counts as cell-based. Put shortly:
as §4

The next data set in a line: Cytotoxicity assay. It counts as cell-based. The conditions noted are these: human, uninfected (mock-infected) TZM-bl cells. The essentials:
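Run in parallel with the antiviral assay, under the same conditions but on uninfected TZM-bl cells (1 ×10^4 cells/well, seeded overnight, test compound in serial dilution, 37 °C, 48 h). Viability was read by MTT absorbance. CC50 was the concentration that reduced absorbance of mock-infected cells by 50%.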

For a further data set, the system named is HIV-1 NL4-3. The data set can be described thus: HIV-1 entry assay. Type of data set: cell-based. The conditions noted are these: TZM-bl cells, virus production at 31 h pi; 2 50–100 nM, AZT 0.5 μg/mL, DS 100 μg/mL. Put shortly: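 TZM-bl cells (HeLa stably expressing CD4, CCR5 and HIV-1 LTR-driven luciferase) were grown in DMEM/10% FBS. Cells were seeded at 1 × 10^4 per well and allowed to adhere overnight, then infected with HIV-1 NL4-3 at MOI 0.5 and kept at 37 °C. Test compound or reference agents were added at 0, 1 or 2 h pi. At 31 h cells were PBS-washed and virus production was read as LTR-luciferase RLU.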

For the next data set, the system named is HIV-1 LTR promoter. The data set can be described thus: LTR-EGFP reporter assay in HeLa-Tat-III/LTR/d1EGFP cells. It counts as cell-based. The conditions noted are these: noncytotoxic concentrations of 2 (62.5–250 nM), 48 h, FACS. (In general: In a reporter assay the amount or activity of a reporter protein is the signal.)
For another data set, the system named is wt LTR promoter. Nature of the data set: Luciferase reporter assay in 293T cells. Type of data set: cell-based, HIV-1. The conditions noted are these: increasing amounts of 2, 24 h. Put shortly:
(§5)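 HEK293T cells, 9 ×10^4 per well, transfected 24 h after seeding with 100 ng of a promoterless Luc2 vector carrying the wt or M4+5 (G4-abolishing double point mutant) HIV-1 LTR. Test compound added 1 h after transfection at various concentrations for 24 h. Luciferase activity measured. Cells lysed in RIPA, and signals normalized to total protein (BCA).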

Data set [13] concerns M4 + 5 mutant LTR promoter (non-G4-forming). The data set can be described thus: Luciferase reporter assay in 293T cells. It counts as cell-based, HIV-1. The conditions noted are these: increasing amounts of 2, 24 h. The essentials:
as §5

Data set [14] has as its system HIV-1 NL4-3 strain. Conditions: previous work ref 27, 30; cited from earlier work.
The next data set has as its system TZM-bl cells. Conditions: values previously reported ref 27; cited from earlier work.

Some results are limits rather than exact numbers.

Usually Kd stands for the free concentration of one partner at which half of the binding sites on the other are occupied at equilibrium, for simple one-to-one binding. In general, IC50 refers to the concentration needed to halve the response being measured. As usually defined, the CC50 is the concentration giving 50% cytotoxicity.

With `CN(C)CCCn1c(=O)c2ccc3c(=O)n(CCCN(C)C)c(=O)c4c5[nH]c6ccccc6[nH]c5c(c1=O)c2c34` [Compound 2], the “stabilization (ΔTm, FRET) at 4-fold c-exNDI:DNA molar ratio” value in the data set with LTR-IV G4 [1] (4-fold c-exNDI:DNA molar ratio, 25 °C is the maximum increase measurable, data not shown) is “above 25 °C”. In the data set on LTR-IV G4 [1] (FRET, equimolar amounts), the “difference in stabilization of LTR-IV G4s vs hTel G4” value was not below 6 °C. Moreover, the “stabilization of LTR-III G4 by CD” value in the data set with LTR-III G4 [2] was “higher than 27 °C”. Moreover, the “stabilization of LTR-IV G4 by CD” value in the data set on LTR-IV G4 [3] is “higher than 27 °C”. Further, in the data set with hTel G4 [4], the “stabilization of hTel G4 by CD” value is 19.9 °C. Moreover, the “Taq polymerase stop site” value in data set [5] was “intense stop site at the most 3′ G tract in each G4-forming template”. Also, the “binding affinity LTR-III” value was 71 in the data set with LTR-III G4 [6] (competing G4s LTR-III/LTR-IV), 33 in the data set with LTR-III G4 [6] (competing G4s LTR-III/kit) and 39 in the data set on LTR-III G4 [6] (competing G4s LTR-III/myc). In addition, the “binding affinity LTR-IV” value was 25 in the data set on LTR-IV G4 [7] (competing G4s LTR-III/LTR-IV), 52 in the data set with LTR-IV G4 [7] (competing G4s LTR-IV/hTel), 25 in the data set on LTR-IV G4 [7] (competing G4s LTR-IV/kit) and 25 with LTR-IV G4 [7] (competing G4s LTR-IV/myc). The entries for the “binding affinity cell G4 (hTel)” value in the data set with hTel G4 [8] (competing G4s LTR-III/hTel) and in the data set with hTel G4 [8] (competing G4s LTR-IV/hTel) were 10 and 25, respectively. Moreover, the figures for the “binding affinity cell G4 (kit)” value in the data set with c-kit2 G4 (competing G4s LTR-III/kit) and in the data set on c-kit2 G4 (competing G4s LTR-IV/kit) were 12 and 9, respectively. Further, the “binding affinity cell G4 (myc)” value with c-myc G4 (competing G4s LTR-III/myc) stood at 45; in the data set with c-myc G4 (competing G4s LTR-IV/myc), 44. Also, the values for the Kd at LTR-III G4 [9], at LTR-IV G4 [10] and on hTel G4 [11] were 3.2 nM, 6.1 nM and 13.1 nM, respectively. Further, in the data set on HIV-1 NL4-3 strain [12], the “SI HIV-1 strain NL4-3” value stood at 40. Also, the IC50 came to 13.2 ± 0.1 nM in the data set with HIV-1 NL4-3 strain [12] (read-out: IC50 HIV-1 strain NL4-3, MOI 0.5, 48 h, LTR-luciferase signal) and 36.2 ± 4.3 nM with HIV-1 BaL strain (read-out: IC50 HIV-1 strain BaL, MOI 0.5, 48 h, LTR-luciferase signal). Further, the “SI HIV-1 strain BaL” value with HIV-1 BaL strain (CC50 value/IC50 value) came out at 14. In addition, the 50% cytotoxic concentration (CC50) in the data set “Cytotoxicity assay” was found to be 532 ± 11.7 nM. Moreover, the “antiviral activity as a function of time of addition (0, 1, 2 h pi)” value with HIV-1 NL4-3 is listed as “No significant difference in the activity of the compound was observed at the tested times”. The “inhibition of mean EGFP levels (LTR promoter activity)” value with HIV-1 LTR promoter is given as “up to 60%”. Besides, the “inhibition of wt LTR luciferase activity” value in the data set with wt LTR promoter is recorded as “up to 65%”. Moreover, the “effect on non-G4-forming mutant LTR (M4 + 5) luciferase activity” value in [13] is “no effect”.

As for `CN(C)c1ccc(Nc2c3ccc(NC(=O)CCN4CCCC4)cc3nc3cc(NC(=O)CCN4CCCC4)ccc23)cc1.Cl.Cl.Cl` [Compound 1, BRACO-19], the “SI HIV-1 strain NL4-3” value in the data set with HIV-1 NL4-3 strain [12] is given as more than 3.5. Also, in the data set on HIV-1 NL4-3 strain [14], the “IC50 (virus production in infected cells)” value is reported as “low μM range” and the “average selectivity index (SI)” value was 12. In addition, the 50% cytotoxic concentration (CC50) in the data set with TZM-bl cells is more than 12000 nM.
